Data as given in ChEMBL document CHEMBL4368918, “Structure-Based Design of Inhibitors Selective for Human Proteasome β2c or β2i Subunits” (J Med Chem, 2019).
Calls of active or inactive are those of the source. The rule behind the calls is not given here.

Legend:
[1] = target: T1, Proteasome subunit beta type-10 (Homo sapiens, UniProt P40306); assay: Inhibition of 20S immunoproteasome beta 2 in human RPMI8226 cell lysates after 1 hr by coomassie brilliant blue staining-based fluorescence assay; type: subcellular, Lysate
T1 sequence (P40306 whole entry): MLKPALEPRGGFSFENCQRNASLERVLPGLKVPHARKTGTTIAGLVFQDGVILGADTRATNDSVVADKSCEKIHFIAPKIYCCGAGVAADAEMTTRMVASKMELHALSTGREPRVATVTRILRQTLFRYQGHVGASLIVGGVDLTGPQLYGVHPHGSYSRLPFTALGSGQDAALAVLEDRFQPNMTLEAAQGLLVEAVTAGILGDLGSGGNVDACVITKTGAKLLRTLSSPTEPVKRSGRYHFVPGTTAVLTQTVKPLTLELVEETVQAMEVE

[2] = target: T2, Proteasome subunit beta type-10 (Homo sapiens) (UniProt P40306); assay: Inhibition of Morp-Ala-Tyr(O-C2H4-BODIPY(FL))-1-DecAla-EK binding to 20S immunoproteasome beta 2 in human Raji cell lysates at 1 uM in presence of 3-probe mixture by competitive ABPP assay; type: subcellular; conditions: Lysate
T2 sequence (whole entry): T1 sequence (P40306 whole entry)

[3] = target: T3, Proteasome subunit beta type-8 (Homo sapiens, UniProt P28062); assay: Inhibition of 20S immunoproteasome beta 5 in human RPMI8226 cell lysates after 1 hr by coomassie brilliant blue staining-based fluorescence assay; type: subcellular, Lysate
T3 sequence (P28062 whole entry): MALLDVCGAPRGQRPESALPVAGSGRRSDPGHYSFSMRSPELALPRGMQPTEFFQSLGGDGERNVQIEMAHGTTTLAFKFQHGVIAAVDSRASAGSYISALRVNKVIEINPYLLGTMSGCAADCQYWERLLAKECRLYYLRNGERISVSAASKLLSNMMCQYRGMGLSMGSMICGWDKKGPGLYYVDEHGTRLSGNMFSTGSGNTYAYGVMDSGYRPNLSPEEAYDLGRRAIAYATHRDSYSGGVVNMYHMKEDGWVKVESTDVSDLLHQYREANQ
Outline: (§1)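 Living RPMI-8226 cells were grown in RPMI-1640 with 10% FCS. Cells at (5–8)×10⁵ cells/mL were exposed to inhibitor for 1 h at 37 °C, washed in PBS and lysed on ice for 1 h in digitonin/ATP buffer. Residual activity was read by cocktail-ABP labeling, SDS-PAGE and fluorescence densitometry relative to mock, with Coomassie staining correcting for loading. IC50 came from three independent experiments.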

[4] = target: T2, Proteasome subunit beta type-10 (Homo sapiens); assay: Inhibition of Morp-Ala-Tyr(O-C2H4-BODIPY(FL))-1-DecAla-EK binding to immunoproteasome beta 2 in human Raji cell lysates at 0.1 uM by competitive ABPP assay; type: subcellular; conditions: Lysate
Outline: (§2)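 Raji lysate was preincubated with inhibitor, then labeled with the BODIPY(FL) probe alone. β2i labeling was read by in-gel fluorescence at Cy2 settings after SDS-PAGE.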

[5] = target: T3, Proteasome subunit beta type-8; assay: Inhibition of 20S immunoproteasome beta 5 in human Raji cell lysates after 1 hr by competitive ABPP assay; type: subcellular, Lysate
[6] = target: Proteasome Macropain subunit (Homo sapiens) (UniProt P49721); conditions: Raji, Lysate, 1 uM
[7] = target: T1, Proteasome subunit beta type-10; assay: Inhibition of 20S immunoproteasome beta 2 in human Raji cell lysates after 1 hr by competitive ABPP assay; type: subcellular, Lysate
[8] = target: T4, Proteasome subunit beta type-9 (Homo sapiens, UniProt P28065); assay: Inhibition of 20S immunoproteasome beta 1 in human RPMI8226 cell lysates after 1 hr by coomassie brilliant blue staining-based fluorescence assay; type: subcellular, Lysate; outline: as §1
T4 sequence (P28065 whole entry): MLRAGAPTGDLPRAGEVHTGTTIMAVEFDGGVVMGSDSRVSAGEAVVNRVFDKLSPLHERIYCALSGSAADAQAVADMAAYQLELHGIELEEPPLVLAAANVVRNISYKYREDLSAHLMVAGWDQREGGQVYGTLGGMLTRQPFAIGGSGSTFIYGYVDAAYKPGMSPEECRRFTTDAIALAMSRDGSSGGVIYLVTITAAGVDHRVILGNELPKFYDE

[9] = target: T2, Proteasome subunit beta type-10 (Homo sapiens); assay: Inhibition of Morp-Ala-Tyr(O-C2H4-BODIPY(FL))-1-DecAla-EK binding to immunoproteasome beta 2 in human Raji cell lysates at 0.3 uM by competitive ABPP assay; type: subcellular; conditions: Lysate; outline: as §2
[10] = target: T5, Proteasome Macropain subunit MB1 (Homo sapiens, UniProt P28074); assay: Inhibition of 20S constitutive proteasome beta 5 chymotrypsin-like activity in human RPMI8226 cell lysates after 1 hr by coomassie brilliant blue staining-based fluorescence assay; type: subcellular, Lysate
T5 sequence (P28074 whole entry): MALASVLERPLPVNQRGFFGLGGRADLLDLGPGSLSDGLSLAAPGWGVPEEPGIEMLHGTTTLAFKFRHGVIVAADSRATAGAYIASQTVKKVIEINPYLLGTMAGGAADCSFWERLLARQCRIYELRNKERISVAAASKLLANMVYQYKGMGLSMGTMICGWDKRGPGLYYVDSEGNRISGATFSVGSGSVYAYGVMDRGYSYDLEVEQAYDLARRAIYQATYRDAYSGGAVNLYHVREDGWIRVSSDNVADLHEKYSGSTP
Outline: as §1, with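 “Cells” for “Living RPMI-8226 cells were grown in RPMI-1640 with 10% FCS. Cells”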

[11] = target: Proteasome Macropain subunit (Homo sapiens) (UniProt P49721); assay: Inhibition of Morp-Ala-Tyr(O-C2H4-BODIPY(FL))-1-DecAla-EK binding to 20S constitutive proteasome beta 2 in human Raji cell lysates at 0.3 uM in presence of 3-probe mixture by competitive ABPP assay; type: subcellular; conditions: Lysate
[12] = target: T4, Proteasome subunit beta type-9; assay: Inhibition of 20S immunoproteasome beta 1 in human Raji cell lysates after 1 hr by competitive ABPP assay; type: subcellular, Lysate
Outline: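 Raji cells were sonicated in 3 volumes of Tris pH 7.5 lysis buffer containing DTT, MgCl₂, sucrose, 2 mM ATP and 0.05% digitonin. Lysate (5 μg protein, in buffer with 2 mM ATP and glycerol) was preincubated with inhibitor for 1 h at 37 °C, then with a cocktail of three fluorescent ABPs for 1 h. […] In-gel fluorescence densitometry was normalized to mock. IC50 came from the mean of three experiments.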

[13] = target: T1, Proteasome subunit beta type-10; assay: Inhibition of 20S immunoproteasome beta 2 (unknown origin) by cell based ABPP assay
Outline: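 Living RPMI-8226 cells, (5–8) ×10^5 cells/mL, exposed to inhibitor 1 h at 37 °C, washed, lysed in digitonin buffer 1 h on ice; residual activity labelled with cocktail ABPs, SDS-PAGE in-gel fluorescence, bands divided by mock, Coomassie staining to correct loading. IC50 from mean of three independent experiments.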

[14] = target: T2, Proteasome subunit beta type-10 (Homo sapiens); assay: Inhibition of Morp-Ala-Tyr(O-C2H4-BODIPY(FL))-1-DecAla-EK binding to 20S immunoproteasome beta 2 in human Raji cell lysates at 0.3 uM in presence of 3-probe mixture by competitive ABPP assay; type: subcellular; conditions: Lysate

| Structure (SMILES) | IC50 [1] [nM] | inhibition [2] | IC50 [3] [µM] | inhibition [4] | IC50 [5] [nM] | inhibition [6] | IC50 [7] [nM] | IC50 [8] [µM] | inhibition [9] | IC50 [10] [µM] | inhibition [11] | IC50 [12] [µM] | IC50 [13] [nM] | inhibition [14] |
| --- | --- | --- | --- | --- | --- | --- | --- | --- | --- | --- | --- | --- | --- | --- |
| CC(C)C[C@H](NC(=O)[C@H](Cc1ccccc1)N=[N+]=[N-])C(=O)N[C@@H](CC(C)C)C(=O)N[C@H](/C=C/S(C)(=O)=O)Cc1ccc(CN)cc1 | 410 | Active | > 10 | Active | 1170 | Active | 20 | > 10 |  |  |  |  |  |  |
| CC(C)C[C@H](NC(=O)[C@H](Cc1ccccc1)N=[N+]=[N-])C(=O)N[C@@H](C)C(=O)N[C@H](/C=C/S(C)(=O)=O)Cc1ccc(CN)cc1 | > 10000 |  | > 10 |  |  |  | 140 |  | Active | > 10 | Active | > 100 | 325 | Active |
